Reference: ChEMBL document CHEMBL5331128, “Alicyclic Ring Size Variation of 4-Phenyl-2-naphthoic Acid Derivatives as P2Y14 Receptor Antagonists” (J Med Chem, 2023)
The source made the active and inactive calls.

Legend:
[1] = Lipophilicity, log D of compound at pH 7.4 incubated for 20 hrs by HPLC analysis; assay type: physicochemical; conditions: buffer
P2Y purinoceptor 14 [2] = target: T1, P2Y purinoceptor 14 (Homo sapiens, UniProt Q15391); assay: Displacement of fluorescent tracer 4-(4-(1-(4-(1-(6-(3-carboxylato-4-(3-iminio-3H-xanthen-9-yl)benzamido)hexyl)-4,5-dihydro-1H-pyrrol-3-yl)butyl)piperidin-1-ium-4-yl)phenyl)-7-(4-(trifluoromethyl)phenyl)-2-naphthoate from human P2Y14R stably expressed in CHO cells assessed as inhibition constant by flow cytometry; assay type: cell-based
T1 sequence (Q15391 whole entry): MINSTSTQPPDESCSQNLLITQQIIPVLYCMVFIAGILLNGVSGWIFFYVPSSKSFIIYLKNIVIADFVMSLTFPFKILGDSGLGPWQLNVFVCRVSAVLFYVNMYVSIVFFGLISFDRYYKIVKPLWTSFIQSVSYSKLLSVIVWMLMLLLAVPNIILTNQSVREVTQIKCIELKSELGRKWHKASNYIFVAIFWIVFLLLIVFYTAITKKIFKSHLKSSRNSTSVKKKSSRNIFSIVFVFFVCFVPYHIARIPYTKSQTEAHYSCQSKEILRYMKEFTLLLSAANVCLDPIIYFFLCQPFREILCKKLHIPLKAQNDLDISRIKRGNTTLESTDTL
How it was run: (§1)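 Whole-cell competitive binding: CHO cells expressing hP2Y14R (or HEK-293 cells expressing mP2Y14R) incubated with AlexaFluor488-labelled antagonist tracer at 20 nM.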

P2Y purinoceptor 14 [3] = target: T1, P2Y purinoceptor 14; assay: Displacement of fluorescent tracer 4-(4-(1-(4-(1-(6-(3-carboxylato-4-(3-iminio-3H-xanthen-9-yl)benzamido)hexyl)-4,5-dihydro-1H-pyrrol-3-yl)butyl)piperidin-1-ium-4-yl)phenyl)-7-(4-(trifluoromethyl)phenyl)-2-naphthoate from human P2Y14R stably expressed in CHO cells by flow cytometry; assay type: cell-based; how it was run: as §1
Mus musculus [4] = assay: Antiallodynic activity in CCI surgery neuropathic pain Hsd:ICR mouse model assessed as reversal of mechano-allodynia by measuring paw withdrawal threshold at 10 micromol/kg,ip and measured upto 5 days by von frey test; assay type: functional, organism-based; conditions: dose 10.0 µmol/kg, time <= 5.0 day
How it was run: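 CCI neuropathic pain in adult male Hsd:ICR (CD-1) mice (20–30 g). Single i.p. injection on day 7 after sciatic nerve constriction, at peak pain. Vehicle 10% (Kolliphor HS 15:DMSO 5:95) in saline, 0.2 mL. Paw withdrawal threshold by von Frey filaments on ipsilateral and contralateral hindpaws. Mean ± SD; two-way ANOVA with Dunnett's test versus day 0 and day 7.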

Mus musculus [5] = assay: Antiallodynic activity in CCI surgery neuropathic pain Hsd:ICR mouse model assessed as reversal of mechano-allodynia by measuring paw withdrawal threshold at 10 micromol/kg,po and measured upto 6 hrs by von frey test; assay type: functional, organism-based; conditions: dose 10.0 µmol/kg
How it was run: (§2)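 CCI neuropathic pain in adult male CD-1 mice. Single oral gavage dose of 10 μmol/kg on day 7 post-surgery. Vehicle 5% DMSO + 10% (Kolliphor HS 15:DMSO 5:95) in 0.5% methylcellulose, 0.2 mL. Von Frey paw withdrawal threshold on both hindpaws. Mean ± SD; two-way ANOVA with Dunnett's test.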

Mus musculus [6] = assay: Anti-asthmatic activity against OVA/Aspergillus-sensitized protease-mediated C57BL/6J mouse model allergic asthma assessed as reduction in neutrophils in BAL fluid at 10 mg/kg,ip followed by 0.5 hrs OVA challenge and measured after 48 hrs; assay type: functional, organism-based; conditions: time 48.5 hrs
Mus musculus [7] = assay: Anti-asthmatic activity against OVA/Aspergillus-sensitized protease-mediated C57BL/6J mouse model allergic asthma assessed as reduction in lymphocytes in BAL fluid at 10 mg/kg,ip followed by 0.5 hrs OVA challenge and measured after 48 hrs; assay type: functional, organism-based; conditions: time 48.5 hrs
Mus musculus [8] = assay: Anti-asthmatic activity against OVA/Aspergillus-sensitized protease-mediated C57BL/6J mouse model allergic asthma assessed as reduction in airway eosinophilia in BAL fluid at 10 mg/kg,ip followed by 0.5 hrs OVA challenge and measured after 48 hrs; assay type: functional, organism-based; conditions: time 48.5 hrs
Mus musculus [9] = assay: Anti-asthmatic activity against OVA/Aspergillus-sensitized protease-mediated C57BL/6J mouse model allergic asthma assessed as reduction in macrophages in BAL fluid at 10 mg/kg,ip followed by 0.5 hrs OVA challenge and measured after 48 hrs; assay type: functional, organism-based; conditions: time 48.5 hrs
[10] = Stability in human plasma assessed as half life at 1 uM and measured at 120 mins by LC-MS/MS analysis; assay type: ADME, cell-free
Mus musculus [11] = assay: Antiallodynic activity in CCI surgery neuropathic pain Hsd:ICR mouse model assessed as reversal of mechano-allodynia by measuring paw withdrawal threshold at 10 micromol/kg,po and measured at 1 hrs by von frey test; assay type: functional, organism-based; conditions: dose 10.0 µmol/kg; how it was run: as §2
[12] = Stability in mouse plasma assessed as half life at 1 uM and measured at 120 mins by LC-MS/MS analysis; assay type: ADME, cell-free
[13] = Selectivity ratio, ratio of IC50 for displacement of fluorescent tracer 4-(4-(1-(4-(1-(6-(3-carboxylato-4-(3-iminio-3H-xanthen-9-yl)benzamido)hexyl)-4,5-dihydro-1H-pyrrol-3-yl)butyl)piperidin-1-ium-4-yl)phenyl)-7-(4-(trifluoromethyl)phenyl)-2-naphthoate from mouse P2Y14R stably expressed in human HEK293 cells to IC50 for displacement of fluorescent tracer 4-(4-(1-(4-(1-(6-(3-carboxylato-4-(3-iminio-3H-xanthen-9-yl)benzamido)hexyl)-4,5-dihydro-1H-pyrrol-3-yl)butyl)piperidin-1-ium-4-yl)phenyl)-7-(4-(trifluoromethyl)phenyl)-2-naphthoate from human P2Y14R stably expressed in CHO cells; assay type: cell-based
P2Y purinoceptor 14 [14] = target: T2, P2Y purinoceptor 14 (Mus musculus, UniProt Q9ESG6); assay: Displacement of fluorescent tracer 4-(4-(1-(4-(1-(6-(3-carboxylato-4-(3-iminio-3H-xanthen-9-yl)benzamido)hexyl)-4,5-dihydro-1H-pyrrol-3-yl)butyl)piperidin-1-ium-4-yl)phenyl)-7-(4-(trifluoromethyl)phenyl)-2-naphthoate from mouse P2Y14R stably expressed in human HEK293 cells by flow cytometry; assay type: cell-based
T2 sequence (Q9ESG6 whole entry): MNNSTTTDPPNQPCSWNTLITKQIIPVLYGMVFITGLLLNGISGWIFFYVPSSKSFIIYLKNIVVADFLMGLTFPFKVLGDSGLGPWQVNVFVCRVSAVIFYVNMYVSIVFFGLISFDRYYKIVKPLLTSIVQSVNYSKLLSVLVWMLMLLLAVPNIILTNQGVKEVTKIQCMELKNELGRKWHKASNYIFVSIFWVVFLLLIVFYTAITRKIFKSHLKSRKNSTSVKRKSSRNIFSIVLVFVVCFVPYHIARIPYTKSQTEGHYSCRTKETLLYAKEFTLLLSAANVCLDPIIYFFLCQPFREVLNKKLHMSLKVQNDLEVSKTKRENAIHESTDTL
How it was run: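 Whole-cell competitive binding: CHO cells expressing hP2Y14R (or HEK-293 cells expressing mP2Y14R) incubated with AlexaFluor488-labelled antagonist tracer at 20 nM. […] Ki derived by dividing IC50 by 1.72.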

SMILES | logD at 20 h [1] | Ki (P2Y purinoceptor 14 [2]) [nM] | IC50 (P2Y purinoceptor 14 [3]) [nM] | further results
O=C(O)c1cc(-c2ccc([C@@H]3[C@@H]4CNC[C@H]3C4)cc2)c2ccc(-c3ccc(C(F)(F)F)cc3)cc2c1 | 2.8 | 305 | 524 | –
O=C(O)c1cc(-c2ccc(C3C[C@H]4CNC[C@@H]4C3)cc2)c2ccc(-c3ccc(C(F)(F)F)cc3)cc2c1 (racemic) | 2.4 | 18.6 | – | –
CCOC(=O)N1C[C@H]2C[C@@H]1C[C@@H]2c1ccc(-c2cc(C(=O)OCC(=O)N(C)C)cc3cc(-c4ccc(C(F)(F)F)cc4)ccc23)cc1 | – | – | – | Activity (Mus musculus [4]): Active; Activity (Mus musculus [5]): Active
CCOC(=O)N1C[C@H]2C[C@@H](C1)[C@@]2(O)c1ccc(-c2cc(C(=O)OCC(=O)N(C)C)cc3cc(-c4ccc(C(F)(F)F)cc4)ccc23)cc1 | – | – | – | Activity (Mus musculus [4]): Active; Activity (Mus musculus [6]): inactive; Activity (Mus musculus [7]): inactive; Activity (Mus musculus [8]): inactive; Activity (Mus musculus [9]): inactive; Activity (Mus musculus [5]): Active
O=C(O)c1cc(-c2ccc(C3CNC3)cc2)c2ccc(-c3ccc(C(F)(F)F)cc3)cc2c1 | 1.4 | 38.3 | – | –
O=C(O)c1cc(-c2ccc(C3CCNCC3)cc2)c2ccc(-c3ccc(C(F)(F)F)cc3)cc2c1 [PPTN] | – | – | – | half-life at 1 µM [10]: > 720 min; Activity (Mus musculus [11]): Active; half-life at 1 µM [12]: 1.5 min
O=C(O)c1cc(-c2ccc(/C3=C/CCNCCC3)cc2)c2ccc(-c3ccc(C(F)(F)F)cc3)cc2c1 | 2.9 | 34 | 58.4 | –
O=C(O)c1cc(-c2ccc(C3CCCNCCC3)cc2)c2ccc(-c3ccc(C(F)(F)F)cc3)cc2c1 | 2.5 | 10.8 | 18.5 | Ratio IC50 [13]: 0.627; IC50 (P2Y purinoceptor 14 [14]): 11.6 nM
CCOC(=O)N1C[C@H]2C[C@@H](C1)[C@@]2(O)c1ccc(-c2cc(C(=O)O)cc3cc(-c4ccc(C(F)(F)F)cc4)ccc23)cc1 | – | 47.4 | 81.6 | –
